Columns and labels:
Assay in all cases: PBP competition assay with Bocillin FL
Type in all cases: binding
E. coli PBP2 = molecular target: T1, E. coli PBP2 (Escherichia coli, UniProt P0AD65)
T1 sequence (P0AD65 1-633): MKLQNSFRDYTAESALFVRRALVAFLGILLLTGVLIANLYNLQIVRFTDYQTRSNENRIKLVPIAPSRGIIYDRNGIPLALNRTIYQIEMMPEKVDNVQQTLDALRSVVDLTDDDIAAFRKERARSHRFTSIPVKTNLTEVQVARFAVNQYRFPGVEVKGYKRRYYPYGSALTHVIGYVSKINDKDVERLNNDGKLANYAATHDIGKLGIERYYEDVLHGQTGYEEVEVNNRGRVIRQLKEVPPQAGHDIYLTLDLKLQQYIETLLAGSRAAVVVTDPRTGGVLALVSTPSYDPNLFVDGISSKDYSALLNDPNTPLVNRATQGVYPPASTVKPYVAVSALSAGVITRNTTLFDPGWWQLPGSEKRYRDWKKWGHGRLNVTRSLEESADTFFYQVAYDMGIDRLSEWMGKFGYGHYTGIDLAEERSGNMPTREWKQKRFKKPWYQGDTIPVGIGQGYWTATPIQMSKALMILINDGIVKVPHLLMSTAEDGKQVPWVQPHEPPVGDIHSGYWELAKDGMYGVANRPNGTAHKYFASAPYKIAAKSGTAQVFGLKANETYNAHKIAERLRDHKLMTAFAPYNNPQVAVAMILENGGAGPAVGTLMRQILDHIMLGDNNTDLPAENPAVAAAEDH
In short: (§1)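 E. coli K-12 or P. aeruginosa 1771 grown in BHI at 35°C to A600 ~1.5. Cells in 50 mM phosphate pH 7.0 were French-pressed; membranes pelleted at 150,000 × g. Membranes (10–20 μg protein) were pre-incubated with test compound 10 min at 30°C, then Bocillin FL (100 μM final) 20 min. SDS-PAGE, fluorescence scan. IC50 in μg/ml from ≥8 concentrations versus no-drug control.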

P. aeruginosa PBP2 = molecular target: T2, P. aeruginosa PBP2 (Pseudomonas aeruginosa, UniProt Q9X6V3)
T2 sequence (Q9X6V3 1-646): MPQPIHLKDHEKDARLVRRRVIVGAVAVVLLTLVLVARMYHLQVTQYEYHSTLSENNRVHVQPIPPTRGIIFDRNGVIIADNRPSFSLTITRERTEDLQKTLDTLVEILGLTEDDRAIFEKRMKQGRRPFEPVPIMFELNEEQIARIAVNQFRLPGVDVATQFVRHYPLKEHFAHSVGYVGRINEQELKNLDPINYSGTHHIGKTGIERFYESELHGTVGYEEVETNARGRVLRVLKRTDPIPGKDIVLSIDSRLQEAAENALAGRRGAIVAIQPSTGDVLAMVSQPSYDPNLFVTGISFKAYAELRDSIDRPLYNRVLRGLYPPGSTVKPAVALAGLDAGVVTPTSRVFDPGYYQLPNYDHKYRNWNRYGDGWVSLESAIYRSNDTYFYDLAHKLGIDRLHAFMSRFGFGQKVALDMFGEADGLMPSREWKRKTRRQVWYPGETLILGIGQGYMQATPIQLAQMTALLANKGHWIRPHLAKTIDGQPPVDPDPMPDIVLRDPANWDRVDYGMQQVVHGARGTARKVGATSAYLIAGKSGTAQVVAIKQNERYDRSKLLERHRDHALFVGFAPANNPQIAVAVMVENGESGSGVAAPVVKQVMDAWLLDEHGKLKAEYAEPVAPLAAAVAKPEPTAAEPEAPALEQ
In short: as §1

E. coli PBP4 = E. coli PBP4 (Escherichia coli, UniProt P24228)
In short: as §1

E. coli PBP1a = molecular target: T3, E. coli PBP1a (Escherichia coli, UniProt P02918)
T3 sequence (P02918 1-850): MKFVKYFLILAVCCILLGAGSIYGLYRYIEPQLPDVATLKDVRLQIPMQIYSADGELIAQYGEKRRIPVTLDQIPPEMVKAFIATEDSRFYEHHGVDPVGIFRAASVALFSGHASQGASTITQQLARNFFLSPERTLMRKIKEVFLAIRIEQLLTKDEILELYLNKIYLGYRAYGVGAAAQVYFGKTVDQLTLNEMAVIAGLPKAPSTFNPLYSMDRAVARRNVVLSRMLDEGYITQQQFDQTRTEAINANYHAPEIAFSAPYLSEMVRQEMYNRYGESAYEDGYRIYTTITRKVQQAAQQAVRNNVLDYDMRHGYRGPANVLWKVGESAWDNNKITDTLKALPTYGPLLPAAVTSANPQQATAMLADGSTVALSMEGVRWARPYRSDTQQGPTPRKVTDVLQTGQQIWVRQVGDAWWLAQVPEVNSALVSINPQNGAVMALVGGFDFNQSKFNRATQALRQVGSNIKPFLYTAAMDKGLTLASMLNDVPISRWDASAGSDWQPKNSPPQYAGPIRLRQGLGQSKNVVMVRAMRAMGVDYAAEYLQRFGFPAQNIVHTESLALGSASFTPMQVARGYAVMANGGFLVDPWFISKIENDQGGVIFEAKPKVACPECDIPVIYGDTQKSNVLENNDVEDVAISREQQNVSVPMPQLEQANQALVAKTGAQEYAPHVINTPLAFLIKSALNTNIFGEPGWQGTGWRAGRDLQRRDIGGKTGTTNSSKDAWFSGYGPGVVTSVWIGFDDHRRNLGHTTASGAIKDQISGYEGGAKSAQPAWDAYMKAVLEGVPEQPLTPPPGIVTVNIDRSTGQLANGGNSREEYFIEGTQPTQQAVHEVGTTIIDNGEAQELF
In short: as §1

P. aeruginosa PBP1a = P. aeruginosa PBP1a (Pseudomonas aeruginosa, UniProt Q07806)
In short: as §1

IC50 (E. coli PBP2) [µM] | IC50 (P. aeruginosa PBP2) [µM] | IC50 (E. coli PBP4) [µM] | IC50 (E. coli PBP1a) [µM] | IC50 (P. aeruginosa PBP1a) [µM] | Structure (SMILES)
3.47 | 4.15 | > 49 | > 49 | > 49 | NC(=O)[C@@H]1CC[C@@H]2CN1C(=O)N2OS(=O)(=O)O [AVI, avibactam]
0.0615 | 0.645 | > 39.9 | > 39.9 | > 39.9 | CC1(C)S[C@@H]2[C@H](/N=C/N3CCCCCC3)C(=O)N2[C@H]1C(=O)O [MEC, amdinocillin]
> 45.7 | > 45.7 | > 45.7 | 27.4 | 0.348 | CC(C)(O/N=C(\C(=O)N[C@@H]1C(=O)N2C(C(=O)[O-])=C(C[n+]3ccccc3)CS[C@H]12)c1csc(N)n1)C(=O)O [CAZ, ceftazidime]

— article PMC4750707 (Antimicrobial Agents and Chemotherapy, 2016)
